# Results gathered from unrelated publications.
# Matrix: plasma
Compound,test system,conditions,endpoint,value
C[C@@H](O)[C@@H]1NC(=O)CNC(=O)[C@H](Cc2c[nH]cn2)NC(=O)[C@H](Cc2c[nH]c3ccccc23)NC(=O)[C@H](CC(N)=O)NC(=O)CNC(=O)C[C@@H](C(=O)N[C@@H](Cc2c[nH]c3ccccc23)C(=O)N[C@@H](Cc2ccccc2)C(=O)N[C@@H](Cc2ccccc2)C(=O)N[C@@H](CC(N)=O)C(=O)N[C@@H](Cc2ccc(O)cc2)C(=O)N[C@@H](Cc2ccc(O)cc2)C(=O)N[C@@H](Cc2c[nH]c3ccccc23)C(=O)O)NC(=O)[C@@H]2CCCN2C(=O)[C@H](CO)NC1=O,mouse,"intravenous, 3 mg/kg",clearance,1.34 mL/min/kg
CC[C@H](C)CCCCC(=O)N[C@@H](CCN)C(=O)N[C@H](C(=O)N[C@@H](CCN)C(=O)N[C@H]1CCNC(=O)[C@H]([C@@H](C)O)NC(=O)[C@H](CCN)NC(=O)[C@H](CCN)NC(=O)[C@H](CC(C)C)NC(=O)[C@@H](CC(C)C)NC(=O)[C@H](CCN)NC1=O)[C@@H](C)O,male Sprague-Dawley rat,"subcutaneous, 10 mg/kg",Tmax,2.67 h
CC(=O)c1c(C)c2cnc(Nc3ccc(C4CCN(CCS(C)(=O)=O)CC4)cn3)nc2n(C2CCCC2)c1=O,male beagle dog,"oral, 6 mg/kg, multiple doses",Cmax,98.5 ng/mL
CC[C@H](C)[C@H](NC(=O)[C@H](Cc1ccccc1)NC(=O)[C@H](CCC(=O)O)NC(=O)[C@H](CCCCN)NC(=O)[C@H](C)NC(=O)[C@H](C)NC(=O)[C@H](CCC(N)=O)NC(=O)CNC(=O)[C@H](CCC(=O)O)NC(=O)[C@H](CC(C)C)NC(=O)[C@H](Cc1ccc(O)cc1)NC(=O)[C@H](CO)NC(=O)[C@H](CO)NC(=O)[C@@H](NC(=O)[C@H](CC(=O)O)NC(=O)[C@H](CO)NC(=O)[C@@H](NC(=O)[C@H](Cc1ccccc1)NC(=O)[C@@H](NC(=O)CNC(=O)[C@H](CCC(=O)O)NC(=O)[C@H](C)NC(=O)N(N)Cc1c[nH]cn1)[C@@H](C)O)[C@@H](C)O)C(C)C)C(=O)N[C@@H](C)C(=O)N[C@@H](Cc1c[nH]c2ccccc12)C(=O)N[C@@H](CC(C)C)C(=O)N[C@H](C(=O)N[C@@H](CCCNC(=N)N)C(=O)NCC(=O)N[C@@H](CCCNC(=N)N)C(=O)NCC(=O)O)C(C)C,male CD-1 mouse,"intravenous, 1 mg/kg, single dose",C0,37700 ng/mL
CC[C@H](C)[C@@H]1NC(=O)[C@@H]2CCCN2C(=O)[C@H](CC(C)C)NC(=O)[C@H](CC(C)C)NC(=O)CNC(=O)[C@@H](NC(=O)[C@@H](NC(=O)[C@H](CC(=O)O)NC(=O)CNC(=O)[C@@H](NC(=O)[C@H](C)NC(=O)CNC(=O)[C@H](CCCCN)NC(=O)[C@H](CC(C)C)NC(=O)[C@H](CC(C)C)NC(=O)[C@H](CCCCN)NC(=O)CNC(=O)[C@@H](NC(=O)[C@@H](N)CC(C)C)C(C)C)C(C)C)C(C)C)CSSC[C@@H](C(=O)O)NC1=O,female C57BL/6 mouse,"intravenous, 10 mg/kg, single dose",C0,3190 ng/mL
N=C(N)NCCC[C@H](NC(=O)[C@H](Cc1ccccc1)NC(=O)[C@H](CCC(N)=O)NC(=O)OCc1ccccc1)C(=O)c1nccs1,female C57BL/6 mouse,"intravenous, 5 mg/kg",clearance,70.2 mL/min/kg
CC(C)[C@]12O[C@H]1[C@@H]1O[C@]13[C@]1(O[C@H]1C[C@H]1C4=C(CC[C@@]13C)C(=O)OC4)[C@@H]2O,SCID mouse,"intravenous, 0.6 mg/kg",clearance,20.5 mL/min/kg
CC(C)=CCC[C@](C)(O[C@@H]1O[C@H](CO)[C@@H](O)[C@H](O)[C@H]1O)[C@H]1CC[C@]2(C)[C@@H]1[C@H](O)C[C@@H]1[C@@]3(C)CC[C@H](O)C(C)(C)[C@@H]3CC[C@]12C,mouse,"intravenous, 2 mg/kg",clearance,0.46 L/h
